Laboratory results as given in ChEMBL document CHEMBL1153591, “Exploring bis-(indolyl)methane moiety as an alternative and innovative CAP group in the design of histone deacetylase (HDAC) inhibitors” (Bioorg Med Chem Lett, 2009).
pIC50: −log10 of the molar value.

What was measured:
Histone deacetylase 3 = Histone deacetylase 3 (Homo sapiens, UniProt O15379); assay: Inhibition of human HDAC3 by fluorimetry
Outline: (§1)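 Each purified single HDAC isoform incubated with fluorogenic substrate, a p53 fragment (residues […], Arg-His-Lys-Lys(Ac)) carrying an ε-acetylated lysine; deacetylation releases fluorophore, read by fluorimeter. Compounds tested as 10 doses, 1:3 serial dilution starting from 50 µM solution. IC50 from dose-response inhibition curves; trichostatin A as reference compound.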

NCI-H460 = assay: Cytotoxicity against human H460 cells after 24 hrs by sulforhodamine B assay; assay type: functional, cell-based; conditions: NCI-H460, 24 h
Histone deacetylase 8 = target: T1, Histone deacetylase 8 (Homo sapiens, UniProt Q9BY41); assay: Inhibition of human HDAC8 by fluorimetry; outline: as §1
T1 sequence (Q9BY41 whole entry): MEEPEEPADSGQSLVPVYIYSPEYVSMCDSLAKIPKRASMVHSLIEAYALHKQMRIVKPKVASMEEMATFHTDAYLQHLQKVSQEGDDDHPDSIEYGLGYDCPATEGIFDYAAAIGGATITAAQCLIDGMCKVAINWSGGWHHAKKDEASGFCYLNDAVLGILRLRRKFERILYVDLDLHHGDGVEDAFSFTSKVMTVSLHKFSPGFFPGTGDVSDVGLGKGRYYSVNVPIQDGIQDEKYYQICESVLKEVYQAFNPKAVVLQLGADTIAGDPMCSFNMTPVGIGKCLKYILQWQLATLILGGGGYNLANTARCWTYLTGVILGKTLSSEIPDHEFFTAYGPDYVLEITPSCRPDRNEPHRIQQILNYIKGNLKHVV

[1] = target: T2, Polyamine deacetylase HDAC10 (Homo sapiens, UniProt Q969S8); assay: Inhibition of human HDAC10 by fluorimetry; outline: as §1
T2 sequence (Q969S8 whole entry): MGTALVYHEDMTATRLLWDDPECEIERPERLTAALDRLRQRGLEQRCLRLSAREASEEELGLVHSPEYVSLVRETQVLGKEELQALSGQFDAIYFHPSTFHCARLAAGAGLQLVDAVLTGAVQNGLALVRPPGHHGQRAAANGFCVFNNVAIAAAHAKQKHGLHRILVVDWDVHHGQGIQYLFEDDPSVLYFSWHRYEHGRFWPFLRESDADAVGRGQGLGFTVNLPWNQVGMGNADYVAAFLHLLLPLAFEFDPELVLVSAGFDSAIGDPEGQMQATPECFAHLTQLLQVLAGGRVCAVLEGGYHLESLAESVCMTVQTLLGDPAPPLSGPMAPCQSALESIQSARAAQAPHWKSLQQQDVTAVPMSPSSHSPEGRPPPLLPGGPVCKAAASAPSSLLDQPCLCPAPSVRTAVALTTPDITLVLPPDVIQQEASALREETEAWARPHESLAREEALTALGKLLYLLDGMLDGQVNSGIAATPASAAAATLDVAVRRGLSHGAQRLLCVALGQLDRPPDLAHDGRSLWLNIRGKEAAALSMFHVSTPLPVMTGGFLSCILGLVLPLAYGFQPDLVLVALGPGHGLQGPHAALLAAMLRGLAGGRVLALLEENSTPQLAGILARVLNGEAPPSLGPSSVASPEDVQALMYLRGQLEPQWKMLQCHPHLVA

Histone deacetylase 2 = Histone deacetylase 2 (Homo sapiens, UniProt Q92769); assay: Inhibition of human HDAC2 by fluorimetry; outline: as §1
Histone deacetylase 9 = Histone deacetylase 9 (Homo sapiens, UniProt Q9UKV0); assay: Inhibition of human HDAC9 by fluorimetry; outline: as §1
Histone deacetylase 11 = target: T3, Histone deacetylase 11 (Homo sapiens, UniProt Q96DB2); assay: Inhibition of human HDAC11 by fluorimetry; outline: as §1
T3 sequence (Q96DB2 whole entry): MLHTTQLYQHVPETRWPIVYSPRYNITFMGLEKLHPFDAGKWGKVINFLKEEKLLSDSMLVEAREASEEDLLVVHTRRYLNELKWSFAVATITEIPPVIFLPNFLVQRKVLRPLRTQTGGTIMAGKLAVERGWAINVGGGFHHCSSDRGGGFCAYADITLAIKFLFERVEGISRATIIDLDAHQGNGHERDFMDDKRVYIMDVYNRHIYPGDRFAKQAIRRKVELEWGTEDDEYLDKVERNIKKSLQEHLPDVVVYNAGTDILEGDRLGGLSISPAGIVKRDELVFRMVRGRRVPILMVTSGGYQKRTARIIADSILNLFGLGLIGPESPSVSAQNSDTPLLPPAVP

HCT-116 = assay: Cytotoxicity against human HCT116 cells after 24 hrs by sulforhodamine B assay; assay type: functional, cell-based; conditions: HCT-116, 24 h
Histone deacetylase 1 = Histone deacetylase 1 (Homo sapiens, UniProt Q13547); assay: Inhibition of human HDAC1 by fluorimetry; outline: as §1
Histone deacetylase 4 = Histone deacetylase 4 (Homo sapiens, UniProt P56524); assay: Inhibition of human HDAC4 by fluorimetry; outline: as §1
Histone deacetylase 5 = Histone deacetylase 5 (Homo sapiens, UniProt Q9UQL6); assay: Inhibition of human HDAC5 by fluorimetry; outline: as §1
[2] = target: T4, Protein deacetylase HDAC6 (Homo sapiens, UniProt Q9UBN7); assay: Inhibition of human HDAC6 by fluorimetry; outline: as §1
T4 sequence (Q9UBN7 whole entry): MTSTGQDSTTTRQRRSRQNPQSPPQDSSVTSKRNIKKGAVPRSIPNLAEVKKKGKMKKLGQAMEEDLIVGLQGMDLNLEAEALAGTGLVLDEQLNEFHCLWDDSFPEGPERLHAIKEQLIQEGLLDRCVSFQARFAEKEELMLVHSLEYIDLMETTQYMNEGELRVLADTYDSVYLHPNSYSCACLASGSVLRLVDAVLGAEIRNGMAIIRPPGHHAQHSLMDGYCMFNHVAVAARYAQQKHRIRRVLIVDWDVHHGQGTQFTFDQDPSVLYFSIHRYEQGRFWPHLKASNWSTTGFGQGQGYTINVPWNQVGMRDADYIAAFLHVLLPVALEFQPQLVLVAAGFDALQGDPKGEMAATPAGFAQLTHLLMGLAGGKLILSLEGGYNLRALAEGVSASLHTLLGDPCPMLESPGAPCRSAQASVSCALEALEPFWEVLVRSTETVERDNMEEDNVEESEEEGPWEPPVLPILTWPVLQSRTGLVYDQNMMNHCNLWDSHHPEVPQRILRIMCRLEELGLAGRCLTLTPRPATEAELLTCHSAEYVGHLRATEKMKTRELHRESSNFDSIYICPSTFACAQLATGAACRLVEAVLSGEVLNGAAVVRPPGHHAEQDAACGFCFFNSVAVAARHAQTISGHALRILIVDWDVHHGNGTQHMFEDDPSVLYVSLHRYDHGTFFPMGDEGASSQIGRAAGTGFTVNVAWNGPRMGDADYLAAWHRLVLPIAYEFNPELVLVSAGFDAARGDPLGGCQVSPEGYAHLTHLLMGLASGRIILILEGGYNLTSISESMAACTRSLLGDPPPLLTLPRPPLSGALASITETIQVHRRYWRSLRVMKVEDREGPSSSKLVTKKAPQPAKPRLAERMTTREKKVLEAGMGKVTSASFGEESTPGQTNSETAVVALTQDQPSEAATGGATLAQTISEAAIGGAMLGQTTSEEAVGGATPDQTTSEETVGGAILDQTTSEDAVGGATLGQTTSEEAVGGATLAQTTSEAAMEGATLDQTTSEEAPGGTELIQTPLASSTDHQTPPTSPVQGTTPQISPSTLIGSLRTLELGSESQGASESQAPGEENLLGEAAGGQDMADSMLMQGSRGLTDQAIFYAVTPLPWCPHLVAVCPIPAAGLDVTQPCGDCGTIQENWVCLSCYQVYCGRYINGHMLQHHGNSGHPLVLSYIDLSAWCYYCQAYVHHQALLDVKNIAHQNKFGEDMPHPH

Histone deacetylase 4, sequence (P56524 whole entry): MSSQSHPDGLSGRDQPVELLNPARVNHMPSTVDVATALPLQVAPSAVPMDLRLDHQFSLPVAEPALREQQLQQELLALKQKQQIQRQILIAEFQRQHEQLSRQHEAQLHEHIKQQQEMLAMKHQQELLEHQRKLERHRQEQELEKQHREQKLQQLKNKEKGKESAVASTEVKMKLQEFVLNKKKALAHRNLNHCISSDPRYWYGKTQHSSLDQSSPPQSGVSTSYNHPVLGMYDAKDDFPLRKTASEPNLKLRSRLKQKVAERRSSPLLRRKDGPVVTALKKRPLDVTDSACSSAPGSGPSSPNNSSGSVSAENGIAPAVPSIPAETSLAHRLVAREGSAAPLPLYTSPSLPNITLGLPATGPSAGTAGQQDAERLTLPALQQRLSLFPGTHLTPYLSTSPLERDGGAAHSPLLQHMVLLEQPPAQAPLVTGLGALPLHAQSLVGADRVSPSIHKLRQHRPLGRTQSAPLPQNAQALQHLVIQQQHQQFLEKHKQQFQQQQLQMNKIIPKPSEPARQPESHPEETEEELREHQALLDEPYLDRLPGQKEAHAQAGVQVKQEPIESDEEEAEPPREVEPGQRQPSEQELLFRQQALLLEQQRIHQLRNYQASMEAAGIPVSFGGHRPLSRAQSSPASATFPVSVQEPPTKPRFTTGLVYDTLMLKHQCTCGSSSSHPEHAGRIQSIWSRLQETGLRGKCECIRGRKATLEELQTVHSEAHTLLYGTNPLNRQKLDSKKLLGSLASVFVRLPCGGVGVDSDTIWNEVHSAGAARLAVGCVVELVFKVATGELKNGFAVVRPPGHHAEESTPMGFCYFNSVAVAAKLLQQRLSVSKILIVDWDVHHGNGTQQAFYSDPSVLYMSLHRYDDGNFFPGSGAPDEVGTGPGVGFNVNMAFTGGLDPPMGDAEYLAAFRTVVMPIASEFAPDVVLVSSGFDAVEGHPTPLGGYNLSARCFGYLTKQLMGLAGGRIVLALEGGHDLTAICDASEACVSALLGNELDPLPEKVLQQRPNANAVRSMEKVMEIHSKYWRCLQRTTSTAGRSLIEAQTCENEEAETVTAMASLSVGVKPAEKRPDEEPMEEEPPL
Histone deacetylase 2, sequence (Q92769 whole entry): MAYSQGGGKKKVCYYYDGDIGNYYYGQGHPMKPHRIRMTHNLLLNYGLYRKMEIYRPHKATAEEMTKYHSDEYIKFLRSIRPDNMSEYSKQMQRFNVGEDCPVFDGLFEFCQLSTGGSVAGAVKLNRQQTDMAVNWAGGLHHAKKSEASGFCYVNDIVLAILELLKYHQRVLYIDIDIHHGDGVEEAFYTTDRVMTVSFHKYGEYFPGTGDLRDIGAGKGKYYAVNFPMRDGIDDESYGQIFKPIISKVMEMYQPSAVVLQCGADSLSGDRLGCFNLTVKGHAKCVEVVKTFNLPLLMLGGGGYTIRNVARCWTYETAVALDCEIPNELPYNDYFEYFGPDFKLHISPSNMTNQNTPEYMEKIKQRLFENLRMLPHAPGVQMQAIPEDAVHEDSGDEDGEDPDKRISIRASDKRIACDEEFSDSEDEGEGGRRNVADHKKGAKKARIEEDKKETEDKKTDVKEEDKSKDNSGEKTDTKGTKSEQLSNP
Histone deacetylase 1, sequence (Q13547 whole entry): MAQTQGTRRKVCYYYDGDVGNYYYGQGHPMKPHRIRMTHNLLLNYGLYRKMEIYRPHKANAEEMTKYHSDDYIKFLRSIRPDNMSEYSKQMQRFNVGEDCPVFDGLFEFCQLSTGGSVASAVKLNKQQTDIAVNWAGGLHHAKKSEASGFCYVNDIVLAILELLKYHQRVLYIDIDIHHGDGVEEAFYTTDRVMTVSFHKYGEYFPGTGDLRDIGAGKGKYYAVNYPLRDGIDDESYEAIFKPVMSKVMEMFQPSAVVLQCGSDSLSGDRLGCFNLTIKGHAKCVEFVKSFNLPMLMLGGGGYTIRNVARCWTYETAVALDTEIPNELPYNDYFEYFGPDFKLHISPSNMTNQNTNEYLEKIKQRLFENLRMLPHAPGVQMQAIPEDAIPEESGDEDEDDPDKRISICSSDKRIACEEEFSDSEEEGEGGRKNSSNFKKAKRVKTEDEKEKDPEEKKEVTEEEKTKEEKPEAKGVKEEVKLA
Histone deacetylase 3, sequence (O15379 whole entry, the tested form may be a part, canonical isoform): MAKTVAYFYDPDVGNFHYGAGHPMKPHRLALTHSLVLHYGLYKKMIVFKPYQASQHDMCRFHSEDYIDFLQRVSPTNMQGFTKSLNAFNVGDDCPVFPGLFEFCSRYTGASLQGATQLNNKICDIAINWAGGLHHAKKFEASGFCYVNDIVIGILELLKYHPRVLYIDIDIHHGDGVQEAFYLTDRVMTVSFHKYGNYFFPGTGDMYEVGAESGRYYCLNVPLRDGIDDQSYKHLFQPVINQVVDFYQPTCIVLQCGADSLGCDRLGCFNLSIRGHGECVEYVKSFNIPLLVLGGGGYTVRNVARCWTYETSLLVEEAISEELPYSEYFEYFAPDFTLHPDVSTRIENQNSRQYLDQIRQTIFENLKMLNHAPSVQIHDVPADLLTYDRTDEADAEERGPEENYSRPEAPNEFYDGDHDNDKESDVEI
Histone deacetylase 9, sequence (Q9UKV0 whole entry): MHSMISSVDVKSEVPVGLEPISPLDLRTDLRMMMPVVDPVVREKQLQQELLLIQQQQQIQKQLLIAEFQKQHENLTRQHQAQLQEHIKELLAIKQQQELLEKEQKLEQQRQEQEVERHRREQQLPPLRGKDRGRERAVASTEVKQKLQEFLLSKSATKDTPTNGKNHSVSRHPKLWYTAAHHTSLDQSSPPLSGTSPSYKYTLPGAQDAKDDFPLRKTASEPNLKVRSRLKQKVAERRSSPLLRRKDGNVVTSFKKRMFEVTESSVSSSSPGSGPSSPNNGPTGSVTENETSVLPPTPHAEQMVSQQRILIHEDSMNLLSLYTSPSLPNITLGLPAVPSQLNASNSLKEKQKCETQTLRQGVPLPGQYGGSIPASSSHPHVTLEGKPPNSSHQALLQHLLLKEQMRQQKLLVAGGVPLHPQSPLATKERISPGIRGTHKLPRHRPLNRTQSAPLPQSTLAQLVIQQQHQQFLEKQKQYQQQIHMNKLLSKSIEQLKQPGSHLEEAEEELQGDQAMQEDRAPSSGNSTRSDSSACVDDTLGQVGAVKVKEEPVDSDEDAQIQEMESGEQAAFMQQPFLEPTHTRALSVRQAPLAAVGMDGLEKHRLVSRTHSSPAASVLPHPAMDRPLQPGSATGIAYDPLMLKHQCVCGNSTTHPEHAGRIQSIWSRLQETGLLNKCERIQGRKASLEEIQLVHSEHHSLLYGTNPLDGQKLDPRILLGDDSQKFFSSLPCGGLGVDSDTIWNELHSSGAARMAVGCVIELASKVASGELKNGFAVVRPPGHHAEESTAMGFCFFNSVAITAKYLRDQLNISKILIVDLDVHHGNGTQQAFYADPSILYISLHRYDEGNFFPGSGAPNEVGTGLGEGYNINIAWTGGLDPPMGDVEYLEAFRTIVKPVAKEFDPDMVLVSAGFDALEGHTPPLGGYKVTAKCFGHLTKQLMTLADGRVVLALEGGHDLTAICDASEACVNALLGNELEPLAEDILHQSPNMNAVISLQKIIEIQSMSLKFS
Histone deacetylase 5, sequence (Q9UQL6 whole entry): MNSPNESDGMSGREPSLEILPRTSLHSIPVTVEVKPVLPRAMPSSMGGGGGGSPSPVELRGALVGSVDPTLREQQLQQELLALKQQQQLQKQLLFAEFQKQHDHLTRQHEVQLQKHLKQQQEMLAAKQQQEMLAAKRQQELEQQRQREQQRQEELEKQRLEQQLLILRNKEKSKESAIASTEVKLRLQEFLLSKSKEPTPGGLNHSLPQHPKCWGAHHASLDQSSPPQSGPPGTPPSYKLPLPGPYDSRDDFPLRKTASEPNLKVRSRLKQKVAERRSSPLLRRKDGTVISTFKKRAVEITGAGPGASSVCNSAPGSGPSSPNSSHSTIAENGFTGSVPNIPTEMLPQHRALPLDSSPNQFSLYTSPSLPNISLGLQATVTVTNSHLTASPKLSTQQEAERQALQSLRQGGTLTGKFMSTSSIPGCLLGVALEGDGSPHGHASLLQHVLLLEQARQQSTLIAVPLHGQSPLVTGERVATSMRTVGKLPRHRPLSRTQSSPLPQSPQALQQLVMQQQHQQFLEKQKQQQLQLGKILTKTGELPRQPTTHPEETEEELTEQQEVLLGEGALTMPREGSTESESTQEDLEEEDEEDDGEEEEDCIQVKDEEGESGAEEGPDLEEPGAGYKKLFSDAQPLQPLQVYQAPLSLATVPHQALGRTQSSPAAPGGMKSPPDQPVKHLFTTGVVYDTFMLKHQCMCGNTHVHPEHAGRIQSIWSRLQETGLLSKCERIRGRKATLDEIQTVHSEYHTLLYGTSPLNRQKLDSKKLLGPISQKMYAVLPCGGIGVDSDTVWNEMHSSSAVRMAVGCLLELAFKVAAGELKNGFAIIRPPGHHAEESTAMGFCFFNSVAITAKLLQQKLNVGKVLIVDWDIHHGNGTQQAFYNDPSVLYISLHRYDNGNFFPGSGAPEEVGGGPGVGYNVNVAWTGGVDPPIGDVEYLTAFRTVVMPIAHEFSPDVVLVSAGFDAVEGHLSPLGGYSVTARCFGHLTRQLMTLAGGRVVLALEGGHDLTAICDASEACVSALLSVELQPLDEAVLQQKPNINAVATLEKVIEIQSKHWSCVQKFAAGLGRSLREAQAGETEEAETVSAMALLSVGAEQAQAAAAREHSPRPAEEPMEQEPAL

pIC50 (Histone deacetylase 3) | pIC50 (Histone deacetylase 8) | pIC50 [1] | pIC50 (Histone deacetylase 2) | pIC50 (Histone deacetylase 9) | pIC50 (Histone deacetylase 11) | pIC50 (Histone deacetylase 1) | pIC50 (Histone deacetylase 4) | pIC50 (Histone deacetylase 5) | Structure (SMILES) | pIC50 (NCI-H460) | pIC50 (HCT-116) | pIC50 [2]
6.59 | 4.13 | 4.14 | 5.96 | 4.30 | 5.24 | 4.68 | 3.82 | 4.55 | Nc1ccccc1NC(=O)CCCCCC(c1c[nH]c2ccccc12)c1c[nH]c2ccccc12 | < 4.70 | 4.78 | –
– | – | – | – | – | – | – | – | – | O=C(CCCCCCC(c1c[nH]c2ccccc12)c1c[nH]c2ccccc12)NO | 5.57 | 5.46 | –
– | – | – | – | – | – | – | – | – | Cc1ccc2[nH]cc(C(CCCCCC(=O)NO)c3c[nH]c4ccc(C)cc34)c2c1 | 6.29 | 6.57 | –
– | – | – | – | – | – | – | – | – | O=C(CCCCC(c1c[nH]c2ccccc12)c1c[nH]c2ccccc12)NO | 5.28 | 5.24 | –
– | – | – | – | – | – | – | – | – | O=C(CCCCCC(c1cc2ccccc2[nH]1)c1c[nH]c2ccccc12)NO (stereo not given) | 6.09 | 6.08 | –
– | – | – | – | – | – | – | – | – | CCc1cccc2c(C(CCCCCC(=O)NO)c3c[nH]c4c(CC)cccc34)c[nH]c12 | 5.32 | 5.46 | –
– | – | – | – | – | – | – | – | – | CN(O)C(=O)CCCCCC(c1cn(C)c2ccccc12)c1cn(C)c2ccccc12 | < 4.70 | < 4.70 | –
7.64 | 6.74 | 6.62 | 6.36 | 6.47 | – | 7.08 | 6.66 | 6.51 | COc1cccc2c(C(CCCCCC(=O)NO)c3c[nH]c4c(OC)cccc34)c[nH]c12 | 6.26 | 6.39 | 8.59

Structure (SMILES) | pIC50 (Histone deacetylase 3) | pIC50 (Histone deacetylase 8) | pIC50 [1] | pIC50 (Histone deacetylase 2) | pIC50 (Histone deacetylase 9) | pIC50 (Histone deacetylase 11) | pIC50 (Histone deacetylase 1) | pIC50 (Histone deacetylase 4) | pIC50 (Histone deacetylase 5) | pIC50 (NCI-H460) | pIC50 (HCT-116) | pIC50 [2]
O=C(CCCCCC(c1c[nH]c2ccc([N+](=O)[O-])cc12)c1c[nH]c2ccc([N+](=O)[O-])cc12)NO | 7.74 | 6.22 | 6.60 | 6.23 | 6.82 | – | 6.85 | 6.66 | 6.85 | 5.49 | 5.92 | 7.70
